Source: ChEMBL document CHEMBL1129560, “Nucleoside conjugates. 15. Synthesis and biological activity of anti-HIV nucleoside conjugates of ether and thioether phospholipids” (J Med Chem, 1996)
pEC50, pIC50: −log10 of the molar value.

How the values were obtained:
[1] = system: CCRF-CEM; assay: Ability to reduce viable cell number on HIV-1-infected CEM cells in vitro; settings: Homo sapiens
[2] = Time taken to decrease plasma concentration to half of its initial concentration after intraperitoneal administration; type: ADME, organism-based; settings: ip
How it was run: (§1)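 Female NIH-Swiss mice (25–30 g) received one dose of micellar conjugate ip at 394 mg/kg (equivalent to 100 mg/kg parent nucleoside), or the parent at 100 mg/kg ip. An iv arm gave 205 mg/kg conjugate or 50 mg/kg parent. Three mice were taken per time point up to 24 h. Serum nucleoside was measured by HPLC-UV at 260 nm. Analysis was noncompartmental, with t1/2 = 0.693/λz.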

[3] = Pharmacokinetic parameter AUC in mice following a single dose intraperitoneal administration of the compound; settings: mouse, in vivo, ip
[4] = system: CCRF-CEM; assay: Effective concentration against HIV-1-infected CEM cells in mice administered intraperitoneally; type: functional, cell-based; settings: Homo sapiens, in the assay text read “in vitro” for “in mice administered intraperitoneally”
How it was run: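 Conjugates were given as micellar suspensions made by sonication, in HIV-1-infected CEM cells. EC50 is the concentration protecting infected cells by 50%. IC50 is the concentration reducing viable cell number by 50%.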

[5] = Time taken to decrease plasma concentration to half of its initial concentration after iv administration; type: ADME, organism-based
[6] = Time taken to decrease plasma concentration to half of its initial concentration after ip administration; type: ADME, organism-based
How it was run: as §1

Row | SMILES | pIC50 [1] | half-life [2] [h] | AUC [3] [ng·h/mL] | pEC50 [4] | half-life [5] [h] | half-life [6] [h]
1 | CCCCCCCCCCCCCCCCCCSCC(COP(=O)(O)OP(=O)(O)OC[C@@H]1CC[C@H](n2ccc(N)nc2=O)O1)OC(=O)CCCCCCCCCCCCCCC (some centres not stated) | 2.55 | – | – | 3.89 | – | –
2 | CCCCCCCCCCCCCCCCCCSCC(COP(=O)([O-])OP(=O)([O-])OC[C@H]1O[C@@H](n2ccc(=O)[nH]c2=O)C[C@@H]1N=[N+]=[N-])OC(=O)CCCCCCCCCCCCCCC.[Na+].[Na+] (some centres not stated) | 3.42 | – | – | 4.77 | 6.5 | –
3 | CCCCCCCCCCCCCCCC(=O)OC(COCCCCCCCCCCCCCC)COP(=O)(O)OP(=O)(O)OC[C@H]1O[C@@H](n2cc(C)c(=O)[nH]c2=O)C[C@@H]1N=[N+]=[N-] (some centres not stated) | 1.85 | – | – | 4.24 | – | –
4 | [N-]=[N+]=N[C@H]1C[C@H](n2ccc(=O)[nH]c2=O)O[C@@H]1CO [NAVURIDINE] | – | – | 42300 | – | 0.89 | –

More lines, in order of rising pIC50 [1], values ahead:

Row | pIC50 [1] | half-life [2] [h] | AUC [3] [ng·h/mL] | pEC50 [4] | half-life [5] [h] | half-life [6] [h] | SMILES
5 | 3.72 | – | 175000 | 6.73 | – | 0.28 | Cc1cn([C@H]2C[C@H](N=[N+]=[N-])[C@@H](CO)O2)c(=O)[nH]c1=O [ZIDOVUDINE]
6 | 3.92 | 5.69 | 25800 | > 6.24 | – | – | CCCCCCCCCCCCCCCCCCSCC(COP(=O)([O-])OP(=O)([O-])OC[C@H]1O[C@@H](n2cc(C)c(=O)[nH]c2=O)C[C@@H]1N=[N+]=[N-])OC(=O)CCCCCCCCCCCCCCC.[Na+].[Na+] (some centres not stated)
